Data reported in ChEMBL document CHEMBL3232979, “Discovery of a novel series of orally active nociceptin/orphanin FQ (NOP) receptor antagonists based on a dihydrospiro(piperidine-4,7'-thieno[2,3-c]pyran) scaffold” (J Med Chem, 2014).
Active and inactive are the calls of the source. No cut-off for these calls is given here.

How the values were obtained:
Rattus norvegicus [1] = experiment: Ex vivo receptor occupancy of NOP receptor in Sprague-Dawley rat brain at 10 mg/kg, po after 24 hrs by LC-MS/MS analysis; assay type: functional
How it was run: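 Male Sprague-Dawley rats, 220–300 g, 12 h light:dark cycle, free chow and water. A single oral 10 mg/kg dose or oral vehicle was given. 24 h later, nonlabeled tracer was given as an iv tail-vein bolus at 3 μg/kg. Brain was taken 40 min after tracer (hypothalamus, striatum), homogenized in ACN with 0.1% formic acid, centrifuged, diluted with water and read by LC-MS/MS.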

[2] = target: Kappa-type opioid receptor (Homo sapiens, UniProt P41145); experiment: Displacement of [3H]-diprenorphine from human kappa opioid receptor after 120 mins by cell based assay
How it was run: (§1)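 Radioligand binding with [3H]-diprenorphine on membranes from CHO cells overexpressing recombinant human kappa, mu or delta opioid receptor; Ki determined.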

Nociceptin receptor = Nociceptin receptor (Homo sapiens, UniProt P41146); experiment: Displacement of [3H]-nociceptin from human recombinant NOP receptor expressed in CHO cells after 60 mins by scintillation counting; assay type: cell-based
Mu-type opioid receptor = Mu-type opioid receptor (Homo sapiens, UniProt P35372); experiment: Displacement of [3H]-diprenorphine from human mu opioid receptor after 120 mins by cell based assay; how it was run: as §1
[3] = target: Delta-type opioid receptor (Homo sapiens, UniProt P41143); experiment: Displacement of [3H]-diprenorphine from human delta opioid receptor after 120 mins by cell based assay; how it was run: as §1
[4] = Metabolic stability in rat hepatic microsomes assessed as GSH-adduct formation; assay type: ADME, Liver, Microsome
How it was run: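 GSH trapping: compounds incubated with rat hepatic microsomes and glutathione; metabolite profiling by LC/MS for GSH conjugates.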

[5] = Plasma elimination half life in Sprague-Dawley rat at 1 mg/kg, iv; assay type: ADME, organism-based; design: dose 1 mg/kg, route intravenous; conditions: read-out: beta t1/2 (converted)
How it was run: (§2)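 Male Sprague-Dawley rats (n = 3 per treatment), fasted 4–24 h, dosed iv bolus at 1 mg/kg or po at 3 or 10 mg/kg in 20% (w/w) Captisol in 25 mM phosphate buffer pH 2. Arterial blood sampled 0–16 or 24 h into EDTA, and plasma protein-precipitated with internal standard. LC-MS/MS quantitation against plasma standard curve (1–50 000 ng/mL). Noncompartmental analysis. F = dnAUCpo/dnAUCiv.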

[6] = Plasma clearance in Sprague-Dawley rat at 1 mg/kg, iv; assay type: ADME, organism-based; design: dose 1 mg/kg, route intravenous; how it was run: as §2
[7] = Oral bioavailability in Sprague-Dawley rat at 3 mg/kg; assay type: ADME, organism-based; conditions: in vivo; how it was run: as §2
[8] = AUC (0 to infinity) in Sprague-Dawley rat at 3 mg/kg, po; assay type: ADME, organism-based; design: time infinity, dose 3 mg/kg, route oral; conditions: plasma; how it was run: as §2
[9] = Volume of distribution in Sprague-Dawley rat at 1 mg/kg, iv; assay type: ADME, organism-based; design: dose 1 mg/kg, route intravenous; conditions: in vivo; how it was run: as §2
[10] = AUC (0 to infinity) in Sprague-Dawley rat at 10 mg/kg, po; assay type: ADME, organism-based; design: time infinity, dose 10 mg/kg, route oral; conditions: plasma; how it was run: as §2
[11] = Oral bioavailability in Sprague-Dawley rat at 10 mg/kg; assay type: ADME, organism-based; conditions: in vivo; how it was run: as §2
Rattus norvegicus [12] = experiment: Reversal of Ro64-6198-incued hypothermia in po dosed Sprague-Dawley rat administered 60 mins before Ro64-6198 challenge measured after 120 mins; assay type: functional, organism-based
How it was run: (§3)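 Male Sprague-Dawley rats, 225 g, housed 2 per cage, acclimated at least 90 min. Rectal temperature was taken, then oral gavage of vehicle or test compound (0.03, 0.1 or 0.3 mg/kg). A second temperature was taken at 60 min, then Ro64-6198 (6 mg/kg sc) or vehicle was given, and a third temperature 120 min later. Between-group ANOVA with Dunnett posthoc tests against vehicle and agonist controls.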

Rattus norvegicus [13] = experiment: Toxicity in Sprague-Dawley rat assessed as basal body temperature at 0.03 to 0.3 mg/kg, po after 60 mins; conditions: in vivo, 1 h
Rattus norvegicus [14] = experiment: Reversal of Ro64-6198-incued hypothermia in Sprague-Dawley rat at 0.1 to 0.3 mg/kg, po administered 60 mins before Ro64-6198 challenge measured after 120 mins; assay type: functional, organism-based; how it was run: as §3

Sequence of Kappa-type opioid receptor (P41145 whole entry): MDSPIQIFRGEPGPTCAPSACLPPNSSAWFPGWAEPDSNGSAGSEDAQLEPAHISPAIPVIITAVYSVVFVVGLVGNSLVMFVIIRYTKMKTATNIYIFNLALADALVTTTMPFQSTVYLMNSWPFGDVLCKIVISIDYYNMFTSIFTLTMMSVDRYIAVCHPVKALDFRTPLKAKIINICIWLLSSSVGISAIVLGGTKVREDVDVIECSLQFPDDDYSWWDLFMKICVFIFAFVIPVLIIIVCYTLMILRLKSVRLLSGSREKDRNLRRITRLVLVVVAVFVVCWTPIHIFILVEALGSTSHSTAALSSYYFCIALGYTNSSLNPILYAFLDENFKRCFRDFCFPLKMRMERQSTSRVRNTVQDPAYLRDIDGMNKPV
Sequence of Mu-type opioid receptor (P35372 whole entry): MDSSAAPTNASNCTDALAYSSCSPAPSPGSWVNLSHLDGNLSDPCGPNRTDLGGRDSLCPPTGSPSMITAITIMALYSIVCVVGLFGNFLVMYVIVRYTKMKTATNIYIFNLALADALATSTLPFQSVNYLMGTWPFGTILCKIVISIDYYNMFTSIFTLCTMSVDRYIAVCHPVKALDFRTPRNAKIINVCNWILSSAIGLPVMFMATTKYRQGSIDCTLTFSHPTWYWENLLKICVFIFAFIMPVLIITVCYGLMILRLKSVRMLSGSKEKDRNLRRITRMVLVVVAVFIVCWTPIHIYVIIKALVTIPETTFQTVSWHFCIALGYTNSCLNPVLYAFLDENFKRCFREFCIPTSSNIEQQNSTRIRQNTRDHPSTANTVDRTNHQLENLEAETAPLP
Sequence of Delta-type opioid receptor (P41143 whole entry): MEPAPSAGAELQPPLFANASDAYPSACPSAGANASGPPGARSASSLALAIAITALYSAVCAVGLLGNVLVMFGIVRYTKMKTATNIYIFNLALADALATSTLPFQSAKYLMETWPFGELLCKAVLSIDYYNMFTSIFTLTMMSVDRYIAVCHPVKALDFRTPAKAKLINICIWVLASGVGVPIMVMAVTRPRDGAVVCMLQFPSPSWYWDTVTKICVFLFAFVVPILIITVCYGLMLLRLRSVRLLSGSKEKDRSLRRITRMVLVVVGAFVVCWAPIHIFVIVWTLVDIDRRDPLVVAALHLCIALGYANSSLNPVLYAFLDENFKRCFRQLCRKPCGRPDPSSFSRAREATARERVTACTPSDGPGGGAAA
Sequence of Nociceptin receptor (P41146 whole entry): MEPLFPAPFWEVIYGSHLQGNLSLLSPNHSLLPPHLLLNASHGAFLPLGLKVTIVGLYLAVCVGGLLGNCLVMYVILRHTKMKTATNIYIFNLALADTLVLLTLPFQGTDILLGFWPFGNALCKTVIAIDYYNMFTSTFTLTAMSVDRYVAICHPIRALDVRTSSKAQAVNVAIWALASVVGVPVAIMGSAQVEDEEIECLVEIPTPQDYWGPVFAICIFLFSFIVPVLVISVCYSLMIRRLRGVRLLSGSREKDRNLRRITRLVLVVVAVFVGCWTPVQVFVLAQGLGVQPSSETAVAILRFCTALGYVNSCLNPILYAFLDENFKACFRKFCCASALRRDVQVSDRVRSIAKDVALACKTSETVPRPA

Row | SMILES | Occ (Rattus norvegicus [1]) | Ki [2] | Ki (Nociceptin receptor) | Ki (Mu-type opioid receptor) | Ki [3] | further results
1 | Cc1nn(-c2ncccc2-c2ncc[nH]2)cc1CN1CCC2(CC1)OCC(F)(F)c1cc(Cl)sc12 | 88% | > 375000 pM | 91.6 pM | > 375000 pM | > 375000 pM | 
2 | COCc1cccnc1-n1cc(CN2CCC3(CC2)OCCc2cc(Cl)sc23)c(C)n1 |  |  | 90.8 pM |  |  | 
3 | Cc1nn(-c2c(F)cccc2CN(C)C)cc1CN1CCC2(CC1)OCCc1cc(Cl)sc12 |  |  | 122 pM |  |  | 
4 | COCc1cccnc1-n1cc(CN2CCC3(CC2)OCC(F)(F)c2cc(Cl)sc23)c(C)n1.O=C(O)C(O)C(O)C(=O)O | 90% | > 375000 pM | 185 pM | > 375000 pM | > 375000 pM | Stability [4]: Stable
5 | Cc1nn(-c2c(F)cccc2CN(C)C)cc1CN1CCC2(CC1)OCC(F)(F)c1cc(Cl)sc12.O=C(O)C(O)C(O)C(=O)O | 97% | > 375000 pM | 145 pM | > 375000 pM | > 375000 pM | 
6 | Cc1nn(-c2ncccc2F)cc1CN1CCC2(CC1)OCCc1cc(F)sc12 |  |  | 139 pM |  |  | 
7 | Cc1nn(-c2ncccc2F)cc1CN1CCC2(CC1)OCC(F)(F)c1cc(Cl)sc12.O=C(O)C(O)C(O)C(=O)O | 55% | > 375000 pM | 176 pM | > 375000 pM | > 375000 pM | half-life [5]: 12.1 h; clearance [6]: 19.8 mL/min/kg; bioavailability [7]: 62%; AUC(0-inf) [8]: 1820 ng·h/mL; Vd [9]: 13.6 L/kg
8 | Cc1nn(-c2c(F)cccc2F)cc1CN1CCC2(CC1)OCCc1cc(F)sc12 |  |  | 71.1 pM |  |  | 
9 | Cc1nn(-c2c(F)cccc2CN(C)C)cc1CN1CCC2(CC1)OCCc1cc(F)sc12 |  |  | 64.8 pM |  |  | 
10 | CNCc1cccc(F)c1-n1cc(CN2CCC3(CC2)OCC(F)(F)c2cc(Cl)sc23)c(C)n1.O=C(O)C(O)C(O)C(=O)O | 100% | > 375000 pM | 97 pM | > 375000 pM | > 375000 pM | 
11 | COCc1cccnc1-n1cc(CN2CCC3(CC2)OCCc2cc(F)sc23)c(C)n1 |  |  | 93.9 pM |  |  | 
12 | Cc1nn(-c2ncccc2CN(C)C)cc1CN1CCC2(CC1)OCC(F)(F)c1cc(Cl)sc12.O=C(O)C(O)C(O)C(=O)O | 72% | > 375000 pM | 371 pM | > 375000 pM | > 375000 pM | 
13 | Cc1nn(-c2c(F)cccc2CO)cc1CN1CCC2(CC1)OCC(F)(F)c1cc(Cl)sc12.O=C(O)C(O)C(O)C(=O)O | 87% | > 375000 pM | 114 pM | > 375000 pM | > 375000 pM | AUC(0-inf) [10]: 1280 ng·h/mL; half-life [5]: 3.9 h; clearance [6]: 60.5 mL/min/kg; bioavailability [11]: 51%; Vd [9]: 12.7 L/kg
14 | Cc1nn(-c2ncccc2CO)cc1CN1CCC2(CC1)OCC(F)(F)c1cc(Cl)sc12.O=C(O)C(O)C(O)C(=O)O | 62% | > 375000 pM | 105 pM | > 375000 pM | > 375000 pM | AUC(0-inf) [10]: 4100 ng·h/mL; half-life [5]: 3.8 h; Activity (Rattus norvegicus [12]): Dose-dependent effect; clearance [6]: 23.9 mL/min/kg; Activity (Rattus norvegicus [13]): Non-toxic; Activity (Rattus norvegicus [14]): Active; bioavailability [11]: 57%; Vd [9]: 5.3 L/kg
15 | Cc1nn(-c2c(F)cccc2F)cc1CN1CCC2(CC1)OCC(F)(F)c1cc(Cl)sc12.O=C(O)C(O)C(O)C(=O)O | 49% | > 375000 pM | 172 pM | > 375000 pM | > 375000 pM | half-life [5]: 10.8 h; clearance [6]: 52.9 mL/min/kg; bioavailability [7]: 49%; AUC(0-inf) [8]: 438 ng·h/mL; Vd [9]: 28.2 L/kg
16 | Cc1nn(-c2c(F)cccc2C(N)=O)cc1CN1CCC2(CC1)OCCc1cc(F)sc12 |  |  | 95.4 pM |  |  | 
